Values joined by “and” are separate entries in the source; they are usually repeats but may differ in a detail not shown here. Equal entries are not always repeated. “Also recorded” adds a separate entry of the source.
Experiments:
[1] = test system: Japanese patients with relapsed or refractory B‐NHL; assay: Phase I study: safety, adverse events and DLT; assay type: in vivo, human
Summary of the method: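 Patients received 800 mg orally once in a 4-day cycle 0, then 800 mg BID in 28-day cycles; reduction to 600 then 400 mg BID permitted. AEs graded by CTCAE v4.03, with hematology, chemistry, urinalysis, vital signs, 12-lead ECG and LVEF by echo/MUGA. DLT assessed over cycles 0–1 in patients completing both with ≥75% cycle-1 compliance, or having DLT. Safety set: ≥1 dose.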

CYP3A4 = conditions: ref Unpublished data in Eisai, cited from earlier work
[2] = test system: relapsed or refractory B‐cell lymphoma; assay: Phase I study: antitumor activity, Lugano Classification; assay type: in vivo, human
Summary of the method: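 Oral dosing: 800 mg single dose in 4-day cycle 0, then 800 mg BID in 28-day cycles. Response assessed by CT per Lugano Classification. Bone marrow aspiration or biopsy if screening was positive or unconfirmed, to confirm CR, or when clinically indicated. Best overall response summarized overall and by DLBCL or FL in patients receiving ≥1 dose. ORR given with two-sided Clopper-Pearson exact 95% CIs.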

[3] = test system: refractory B‐NHL and advanced solid tumors; conditions: study outside of Japan; cited from earlier work
[4] = Phase I study: plasma and urine pharmacokinetics; assay type: in vivo, human; conditions: for R ss: AUC(0-12h) on cycle 1 day 15/AUC(0-inf) on cycle 0 day 1; for t max: median (minimum, maximum)
[5] = seven treated patients, investigator assessment

CCN(c1cc(-c2ccc(CN3CCOCC3)cc2)cc(C(=O)NCc2c(C)cc(C)[nH]c2=O)c1C)C1CCOCC1 [Tazemetostat]
AE nasopharyngitis ([1]; n = 7): 71.4%
AE rash ([1]; n = 7): 29%
AE stomatitis ([1]; n = 7): 29%
AE thrombocytopenia ([1]; n = 7): 42.9% and 43%
AEs leading to dose interruption ([1]; n = 7): 57.1%
Grade 3 AE anemia ([1]; n = 7): 14.3%
Grade 3 AE fatigue ([1]; n = 7): 14.3%
Grade 3 AE hypophosphatemia ([1]; n = 7): 14.3%
Grade 3 AE increased γ‐glutamyltransferase ([1]; n = 7): 14.3%
Grade 3 AE leukopenia ([1]; n = 7): 14.3%
Grade 3 AE lymphopenia ([1]; n = 7): 14.3%
Grade 3 AE neutropenia ([1]; n = 7): 14.3%
Grade 3 AE squamous cell carcinoma of the tongue ([1]; n = 7): 14.3%
Grade 3 AE thrombocytopenia ([1]; n = 7): 28.6%
Grade 3 or higher AEs ([1]; n = 7): 57.1%
Grade 4 AE increased levels of blood triglycerides ([1]; n = 7): 14.3%
Grade 4 AE intestinal perforation ([1]; n = 7): 14.3%
TR‐AE dysgeusia ([1]; n = 7): 42.9%
TR‐AE thrombocytopenia ([1]; n = 7): 42.9%
grade 2 peripheral neuropathy, leading to drug dose reduction ([1]; n = 7): 14.3%
patients having at least one TR‐AE ([1]; n = 7): 85.7%
patients who died or had AEs resulting in death ([1]; n = 7): None
patients who experienced at least one AE ([1]; n = 7): seven
treatment‐related serious AEs ([1]; n = 7): No treatment‐related serious AEs
Serious AEs ([1]; n = 7, intestinal perforation and squamous cell carcinoma of the tongue): 28.6%
treatment‐related serious AEs ([1]; n = 7, listed as tazemetostat): both assessed as not related to study drug; also recorded: No treatment‐related SAEs
patients who received a reduction in the tazemetostat dose ([1]; n = 7, section 3.2): 14.3%
time to first dose reduction ([1]; one patient): 4.9 months
effect on the activity of CYP3A4 (CYP3A4; in vitro): induce and inhibit
metabolizing enzyme (CYP3A4): mainly metabolized by CYP3A4
responses in patients with DLBCL ([2]; DLBCL): one of three
Best overall response: Complete response (CR) ([2]; DLBCL (n = 3), 800 mg BID): 1 (33.3) n (%)
Best overall response: Not evaluable ([2]; DLBCL (n = 3), 800 mg BID): 0 (0.0) n (%)
Best overall response: Partial response (PR) ([2]; DLBCL (n = 3), 800 mg BID): 0 (0.0) n (%)
Best overall response: Progressive disease ([2]; DLBCL (n = 3), 800 mg BID): 2 (66.7) n (%)
Best overall response: Stable disease ([2]; DLBCL (n = 3), 800 mg BID): 0 (0.0) n (%)
Objective response rate (CR + PR) ([2]; DLBCL (n = 3), 800 mg BID): 1 (33.3) n (%)
responses in patients with FL ([2]; FL): three of four
Best overall response: Complete response (CR) ([2]; FL (n = 4), 800 mg BID): 0 (0.0) n (%)
Best overall response: Not evaluable ([2]; FL (n = 4), 800 mg BID): 0 (0.0) n (%)
Best overall response: Partial response (PR) ([2]; FL (n = 4), 800 mg BID): 3 (75.0) n (%)
Best overall response: Progressive disease ([2]; FL (n = 4), 800 mg BID): 0 (0.0) n (%)
Best overall response: Stable disease ([2]; FL (n = 4), 800 mg BID): 1 (25.0) n (%)
Objective response rate (CR + PR) ([2]; FL (n = 4), 800 mg BID): 3 (75.0) n (%)
Best overall response: Complete response (CR) ([2]; Total (n = 7), 800 mg BID): 1 (14.3) n (%)
Best overall response: Not evaluable ([2]; Total (n = 7), 800 mg BID): 0 (0.0) n (%)
Best overall response: Partial response (PR) ([2]; Total (n = 7), 800 mg BID): 3 (42.9) n (%)
Best overall response: Progressive disease ([2]; Total (n = 7), 800 mg BID): 2 (28.6) n (%)
Best overall response: Stable disease ([2]; Total (n = 7), 800 mg BID): 1 (14.3) n (%)
Objective response rate (CR + PR) ([2]; Total (n = 7), 800 mg BID): 4 (57.1) n (%)
ORR ([2]; all patients (4/7), 800 mg BID): 57.1%
patients who experienced a reduction of tumor burden ([2]; n = 7): 85.7%
maximum change in the sum of the product of the diameters from baseline in the target lesion ([2]; one patient with FL with gain‐of‐function mutation in EZH2, partial response): −82.3%
CR as BOR [2, 5]: 14.3%
PR as BOR [2, 5]: 42.9%
progressive disease as BOR [2, 5]: 28.6%
stable disease as BOR [2, 5]: 14.3%
recommended dose [3]: 800 mg BID
absorption after oral administration ([4]; 800 mg oral): rapidly absorbed
R ss ([4]; mean (SD)): 0.849 (0.277)
R ss ([4]; mean (SD), listed as tazemetostat): 0.849
mean urinary excretion of tazemetostat ([4]; both after C0D1 and C1D15 dosing): less than 3%
Vd/F ([4]; human, plasma, oral, 800 mg): 1910 L
AUC ([4]; human, plasma, oral, 800 mg BID, AUC(0‐ t ), plasma, after multiple doses, Cycle 1 day 15, last sampling time point 12 h, mean (SD), N = 7): 4490 ng·h/mL
t max ([4]; human, plasma, oral, 800 mg BID, t max, plasma, after multiple doses, Cycle 1 day 15, N = 7): ~1 h
AUC ([4]; human, plasma, oral, 800 mg, AUC(0‐12 h), plasma, after single dose, Cycle 0 day 1, mean (SD), N = 7): 4700 ng·h/mL
AUC ([4]; human, plasma, oral, 800 mg, AUC(0‐ t ), plasma, after single dose, Cycle 0 day 1, last sampling time point 72 h, mean (SD), N = 7): 5990 ng·h/mL
AUC ([4]; human, plasma, oral, 800 mg, AUC(0‐inf), plasma, after single dose, Cycle 0 day 1, mean (SD), N = 7): 6030 ng·h/mL
t max ([4]; human, plasma, oral, 800 mg, t max, plasma, after single dose, Cycle 0 day 1, N = 7): ~2 h
Cmax ([4]; human, plasma, po, 800 mg): 1150 ng/mL
C ss,min ([4]; plasma, after multiple doses 800 mg BID, Cycle 1 day 15, mean (SD), N = 7): 95.1 (37.7) ng/mL
t max ([4]; plasma, after multiple doses, Cycle 1 day 15, N = 7): 1.05 (0.88, 2.03) h
t max ([4]; plasma, after single dose, Cycle 0 day 1, N = 7): 1.97 (0.95, 4.08) h

From article PMC7935786 (Cancer Science, 2021)
